The source made the active and inactive calls. The calls are words filed in the database; no cut-off is given here.

Data set [1] has as its system SH-SY5Y. Briefly: Neuroprotective activity against MPP+-induced neuronal cell death in human SH-SY5Y cells assessed as cell viability at 10 uM pretreated for 2 hrs before MPP+ administration measured after 4 hrs by MTT assay. In kind it is functional. The gist of the method: (§1)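 SH-SY5Y cells grown at 37 °C in DMEM with 10% heat-inactivated FBS and penicillin/streptomycin, detached with 1 mM EGTA in PBS for 15 min, seeded at 1 × 10^4 cells/well and incubated 24 h. Cells were pretreated 2 h with compound at 3, 10 or 30 μM, then exposed to MPP+ medium. MTT was added to 0.5 mg/mL final, incubated 4 h, and formazan read at 550 nm. Guanosine served as positive control. Triplicates, mean ± SEM, ANOVA with Student–Newman–Keuls test.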
A general note: Tetrazolium assays rely on reduction of a dye to a coloured formazan, in cell work by metabolically active cells.

The subject of data set [2] is SH-SY5Y. The data set can be described thus: Neuroprotective activity against MPP+-induced neuronal cell death in human SH-SY5Y cells assessed as cell viability at 3 uM pretreated for 2 hrs before MPP+ administration measured after 4 hrs by MTT assay. It is filed as functional. In a few lines: as §1
Data set [3] has as its system SH-SY5Y. Briefly: Neuroprotective activity against MPP+-induced neuronal cell death in human SH-SY5Y cells assessed as cell viability at 30 uM pretreated for 2 hrs before MPP+ administration measured after 4 hrs by MTT assay. It is filed as functional. The gist of the method: as §1
Data set [4] relates to SH-SY5Y. Briefly: Cytotoxicity in human SH-SY5Y cells at 3 to 30 uM by MTT assay. In kind it is cell-based. In a few lines: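 SH-SY5Y human dopaminergic neuroblastoma cells grown at 37 °C, 5% CO2, in DMEM with 10% inactivated FBS and penicillin/streptomycin. Cells detached with 1 mM EGTA in PBS for 15 min, seeded at 1 × 10^4 cells/well, and incubated 24 h. Compounds given at 3, 10 and 30 μM. MTT added to 0.5 mg/mL final for 4 h at 37 °C; formazan read at 550 nm. Run in triplicate.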

On to `C/C=C(\C)C(=O)O[C@@H]1CC[C@](O)(CCl)[C@]2(COC(C)=O)[C@@H](OC(C)=O)C[C@@H](C)[C@](C)(C[C@H](OC(C)=O)C3=CC(=O)OC3)[C@@H]12` [AJUGAMARIN A2 CHLOROHYDRIN], for which the Activity with SH-SY5Y [1] was 79.7%; in the data set on SH-SY5Y [2] it was 71%; in the data set on SH-SY5Y [3], 83.7%.

Turning to `CC[C@H](C)C(=O)O[C@@H](C[C@@]1(C)[C@H](C)C[C@H](OC(C)=O)[C@]2(COC(C)=O)[C@@H]1[C@H](OC(=O)[C@@H](C)CC)CC[C@]2(O)CCl)C1=CC(=O)OC1`, the outcome in the data set with SH-SY5Y [1], with SH-SY5Y [2] and in the data set on SH-SY5Y [3] was inactive.

In the case of `C/C=C(\C)C(=O)OC[C@@]1(O)CCC[C@@H]2[C@@](C)(CCC3=CC(=O)OC3)[C@H](C)C[C@H](O)[C@]21CO`, the result with SH-SY5Y [1], in the data set on SH-SY5Y [2] and in the data set on SH-SY5Y [3] was inactive.

Turning to `C/C=C(\C)C(=O)OC[C@@]12[C@@H](OC(C)=O)C[C@@H](C)[C@](C)(CCC3=CC(=O)OC3)[C@H]1CCC[C@]2(O)CCl`, the result in the data set on SH-SY5Y [1], with SH-SY5Y [2] and in the data set with SH-SY5Y [3] was inactive.

`CC[C@H](C)C(=O)O[C@@H](C[C@@]1(C)[C@H](C)C[C@H](OC(C)=O)[C@]2(COC(C)=O)[C@@H]1[C@H](OC(=O)[C@@H](C)CC)CC[C@]21CO1)C1=CC(=O)OC1` [AJUGATAKASIN B]: the Activity with SH-SY5Y [1] is on record as 76.5%; with SH-SY5Y [2] it was 70.2%; in the data set on SH-SY5Y [3] it was 84.3%.

Consider `CC(=O)OC[C@]12[C@@H](OC(C)=O)C[C@@H](C)[C@]3(C)C[C@H](C4=CC(=O)OC4)O[C@H](CC[C@]1(O)CCl)[C@H]32`, for which the result in the data set with SH-SY5Y [1], in the data set with SH-SY5Y [2] and with SH-SY5Y [3] was inactive.

As for `C/C=C(\C)C(=O)OC[C@@]12[C@H](CCC[C@]1(O)CO)[C@@](C)(CCC1=CC(=O)OC1)[C@H](C)C[C@@H]2O`, the result in the data set on SH-SY5Y [1], in the data set with SH-SY5Y [2] and in the data set with SH-SY5Y [3] was inactive.

In the case of `C/C=C(\C)C(=O)OC[C@@]12[C@@H](OC(C)=O)C[C@@H](C)[C@](C)(CCC3=CC(=O)OC3)[C@H]1CCC[C@]21CO1`, the outcome in the data set on SH-SY5Y [1], in the data set with SH-SY5Y [2] and with SH-SY5Y [3] was inactive.

Take `CC(=O)OC[C@@]12[C@@H](OC(C)=O)C[C@@H](C)[C@](C)(C[C@H](O)C3=CC(=O)OC3)[C@H]1CCC[C@]21CO1`: the result in the data set on SH-SY5Y [1], in the data set on SH-SY5Y [2] and in the data set with SH-SY5Y [3] was inactive.

As for `CC(=O)OC[C@@]12[C@@H](OC(C)=O)C[C@@H](C)[C@](C)(C[C@H](OC(C)=O)C3=CC(=O)OC3)[C@H]1[C@H](OC(C)=O)CC[C@]21CO1`, the result in the data set with SH-SY5Y [1], with SH-SY5Y [2] and with SH-SY5Y [3] was inactive.

As for `C/C=C(\C)C(=O)O[C@@H]1CC[C@]2(CO2)[C@]2(COC(C)=O)[C@@H](OC(C)=O)C[C@@H](C)[C@](C)(C[C@H](O)C3=CC(=O)OC3)[C@@H]12` [AJUGAMARIN A1], the Activity in the data set on SH-SY5Y [1] was 73.4%; in the data set with SH-SY5Y [2] it was 65.3%; in the data set with SH-SY5Y [3] it was 81.9%.

`C/C=C(\C)C(=O)O[C@@H]1CC[C@]2(CO2)[C@]2(COC(C)=O)[C@@H](OC(C)=O)C[C@@H](C)[C@](C)(C[C@H](OC(C)=O)C3=CC(=O)OC3)[C@@H]12`: the outcome with SH-SY5Y [1], with SH-SY5Y [2] and in the data set with SH-SY5Y [3] was inactive.

Regarding `C/C=C(\C)C(=O)O[C@@H](C[C@@]1(C)[C@H](C)C[C@H](OC(C)=O)[C@]2(COC(C)=O)[C@@H]1[C@H](OC(=O)/C(C)=C/C)CC[C@]21CO1)C1=CC(=O)OC1` [AJUGATAKASIN A], the results for the Activity in the data set with SH-SY5Y [1], with SH-SY5Y [2] and with SH-SY5Y [3] were 71.5%, 66.3% and 78.2%, respectively.

Turning to `CC(=O)OC[C@]12[C@@H](OC(C)=O)C[C@@H](C)[C@]3(C)C[C@H](C4=CC(=O)OC4)O[C@H](CC[C@]1(O)CO)[C@H]32` [AJUGACILIATIN G], the Activity with SH-SY5Y [1] is recorded as 73.6%; in the data set on SH-SY5Y [2], 69.1%; in the data set on SH-SY5Y [3], 81.5%.

With `CC[C@H](C)C(=O)O[C@@H]1CC[C@](O)(CCl)[C@]2(COC(C)=O)[C@@H](OC(C)=O)C[C@@H](C)[C@](C)(C[C@H](OC(C)=O)C3=CC(=O)OC3)[C@@H]12`, the outcome in the data set with SH-SY5Y [1], in the data set with SH-SY5Y [2] and in the data set on SH-SY5Y [3] was inactive.

For the molecule `C/C=C(\C)C(=O)O[C@@H](C[C@@]1(C)[C@H](C)C[C@H](OC(C)=O)[C@]2(COC(C)=O)[C@@H]1[C@H](OC(=O)[C@@H](C)CC)CC[C@]21CO1)C1=CC(=O)OC1` [AJUGAMARIN H1], the Activity is on record as 70.4% in the data set on SH-SY5Y [1], 67.3% in the data set with SH-SY5Y [2] and 87.5% with SH-SY5Y [3].

With `C/C=C(\C)C(=O)O[C@@H](C[C@@]1(C)[C@H](C)C[C@H](OC(C)=O)[C@]2(COC(C)=O)[C@@H]1[C@H](OC(=O)/C(C)=C/C)CC[C@]2(O)CCl)C1=CC(=O)OC1`, the outcome in the data set on SH-SY5Y [1], in the data set on SH-SY5Y [2] and in the data set on SH-SY5Y [3] was inactive.

Regarding `CC[C@H](C)C(=O)O[C@@H](C[C@@]1(C)[C@H](C)C[C@H](OC(C)=O)[C@]2(COC(C)=O)[C@@H]1[C@H](OC(C)=O)CC[C@]2(O)CCl)C1=CC(=O)OC1` [AJUGACILIATIN B], the Activity worked out at 80.4% in the data set with SH-SY5Y [1], 67.4% in the data set with SH-SY5Y [2] and 88.2% with SH-SY5Y [3].

`CC(=O)OC[C@]12[C@@H](OC(C)=O)C[C@@H](C)[C@]3(C)C[C@H](C4=CC(=O)OC4)O[C@H](CC[C@]14CO4)[C@H]32` [AJUGACILIATIN H]: the results for the Activity in the data set with SH-SY5Y [1], in the data set on SH-SY5Y [2] and in the data set with SH-SY5Y [3] were 74.2%, 65.2% and 78.2%, respectively.

As for `C/C=C(\C)C(=O)O[C@@H](C[C@@]1(C)[C@H](C)C[C@H](OC(C)=O)[C@]2(COC(C)=O)[C@@H]1[C@H](OC(C)=O)CC[C@]21CO1)C1=CC(=O)OC1` [AJUGANIPPONIN A], the Activity result in the data set on SH-SY5Y [4] was “Non-toxic”; in the data set on SH-SY5Y [1], 69.2%; in the data set with SH-SY5Y [2], 65.4%; in the data set on SH-SY5Y [3] it was 76.6%.

Turning to `C/C=C(\C)C(=O)O[C@@H]1CC[C@](O)(CCl)[C@]2(COC(C)=O)[C@@H](OC(C)=O)C[C@@H](C)[C@](C)(C[C@H](OC(=O)[C@@H](C)CC)C3=CC(=O)OC3)[C@@H]12`, the outcome in the data set with SH-SY5Y [1], in the data set with SH-SY5Y [2] and in the data set on SH-SY5Y [3] was inactive.

With `C/C=C(\C)C(=O)O[C@@H]1CC[C@](O)(CCl)[C@]2(COC(C)=O)[C@@H](OC(C)=O)C[C@@H](C)[C@](C)(C[C@H](O)C3=CC(=O)OC3)[C@@H]12` [AJUGAMARIN A1 CHLOROHYDRIN], the Activity in the data set with SH-SY5Y [1] turned out to be 69.2%; in the data set on SH-SY5Y [2] it was 67.1%; with SH-SY5Y [3], 73.8%.

Turning to `C/C=C(\C)C(=O)O[C@@H](C[C@@]1(C)[C@H](C)C[C@H](OC(C)=O)[C@]2(COC(C)=O)[C@@H]1CCC[C@]21CO1)C1=CC(=O)OC1`, the outcome in the data set on SH-SY5Y [1], in the data set with SH-SY5Y [2] and with SH-SY5Y [3] was inactive.

Turning to `C/C=C(\C)C(=O)OC[C@@]12[C@H](CCC[C@]1(O)COC(C)=O)[C@@](C)(CCC1=CC(=O)OC1)[C@H](C)C[C@@H]2O`, the outcome in the data set on SH-SY5Y [1], in the data set on SH-SY5Y [2] and in the data set with SH-SY5Y [3] was inactive.

As to `Nc1nc2c(ncn2[C@@H]2O[C@H](CO)[C@@H](O)[C@H]2O)c(=O)[nH]1` [GUANOSINE], the Activity with SH-SY5Y [1] amounted to 79.7%; in the data set with SH-SY5Y [2] it was 70%; in the data set with SH-SY5Y [3], 90.1%.

With `C/C=C(\C)C(=O)[C@@H]1CC[C@]2(CO2)[C@]2(COC(C)=O)[C@@H](OC(C)=O)C[C@@H](C)[C@](C)(C[C@H](OC(=O)[C@@H](C)CC)C3=CC(=O)OC3)[C@@H]12`, the result in the data set with SH-SY5Y [1], with SH-SY5Y [2] and in the data set on SH-SY5Y [3] was inactive.

`CC(=O)OC[C@@]12[C@@H](OC(C)=O)C[C@@H](C)[C@](C)(C[C@H](O)C3=CC(=O)OC3)[C@H]1[C@H](OC(C)=O)CC[C@]21CO1`: the result in the data set on SH-SY5Y [1], in the data set on SH-SY5Y [2] and in the data set on SH-SY5Y [3] was inactive.

Regarding `CC[C@H](C)C(=O)O[C@@H]1CC[C@]2(CO2)[C@]2(COC(C)=O)[C@@H](OC(C)=O)C[C@@H](C)[C@](C)(C[C@H](O)C3=CC(=O)OC3)[C@@H]12`, the result in the data set on SH-SY5Y [1], in the data set with SH-SY5Y [2] and with SH-SY5Y [3] was inactive.

Source of the values: ChEMBL document CHEMBL1811884, “Bioactive neo-clerodane diterpenoids from the whole plants of Ajuga ciliata Bunge” (J Nat Prod, 2011).
